Assay results reported in ChEMBL document CHEMBL1135702, “Antitumor polycyclic acridines. 8.(1) Synthesis and telomerase-inhibitory activity of methylated pentacyclic acridinium salts” (J Med Chem, 2002).
pIC50: −log10 of the molar value.

Key:
[1] = Growth inhibition in the NCI 60 cell panel; assay type: functional; conditions: Homo sapiens
[2] = Selectivity index (GI50/Telomerase IC50)
[3] = target: Telomerase reverse transcriptase (Homo sapiens, UniProt O14746); experiment: Inhibition of telomerase activity using TRAP assay
Telomerase reverse transcriptase, sequence (O14746 whole entry): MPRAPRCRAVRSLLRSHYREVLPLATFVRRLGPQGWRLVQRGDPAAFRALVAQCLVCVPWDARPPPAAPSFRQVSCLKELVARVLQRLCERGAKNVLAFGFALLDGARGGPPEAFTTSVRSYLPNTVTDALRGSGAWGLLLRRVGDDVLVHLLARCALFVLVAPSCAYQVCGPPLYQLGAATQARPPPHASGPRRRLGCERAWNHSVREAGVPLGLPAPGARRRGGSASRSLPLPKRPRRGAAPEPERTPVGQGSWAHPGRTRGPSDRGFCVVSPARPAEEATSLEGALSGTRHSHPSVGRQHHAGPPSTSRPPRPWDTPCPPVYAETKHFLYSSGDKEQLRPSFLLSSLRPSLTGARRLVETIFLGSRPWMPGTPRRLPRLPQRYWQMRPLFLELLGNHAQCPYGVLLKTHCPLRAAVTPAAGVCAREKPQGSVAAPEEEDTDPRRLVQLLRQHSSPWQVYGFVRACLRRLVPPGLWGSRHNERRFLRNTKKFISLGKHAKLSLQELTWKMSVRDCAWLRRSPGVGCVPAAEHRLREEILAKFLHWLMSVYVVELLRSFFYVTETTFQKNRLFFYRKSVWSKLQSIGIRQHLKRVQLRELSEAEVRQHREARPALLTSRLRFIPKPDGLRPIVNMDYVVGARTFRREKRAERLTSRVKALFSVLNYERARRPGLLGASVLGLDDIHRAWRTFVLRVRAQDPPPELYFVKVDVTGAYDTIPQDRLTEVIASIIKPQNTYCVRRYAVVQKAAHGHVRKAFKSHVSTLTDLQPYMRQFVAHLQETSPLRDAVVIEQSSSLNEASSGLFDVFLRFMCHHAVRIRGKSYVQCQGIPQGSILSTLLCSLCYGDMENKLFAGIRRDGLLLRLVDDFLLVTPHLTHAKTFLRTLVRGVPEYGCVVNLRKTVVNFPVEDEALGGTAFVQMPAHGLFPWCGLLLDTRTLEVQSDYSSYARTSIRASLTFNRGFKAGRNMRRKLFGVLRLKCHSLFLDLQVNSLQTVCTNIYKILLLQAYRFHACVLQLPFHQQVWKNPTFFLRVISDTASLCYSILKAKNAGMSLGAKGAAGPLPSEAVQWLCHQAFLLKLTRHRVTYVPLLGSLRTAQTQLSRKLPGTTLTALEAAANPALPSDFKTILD
How it was run: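 Telomerase came from lysates of exponentially growing A2780 cells (CHAPS buffer, 30 min on ice, 0.1 mM AEBSF), using 40 ng protein. TS primer was extended in TRAP buffer (pH 8.3, 68 mM KCl) with 50 μM dNTPs and [α-³²P]dCTP, compound at various final concentrations, for 20 min at 25 °C. After 85 °C inactivation, the CX primer was added with Taq for 31 PCR cycles. Products were read by phosphoimaging or scintillation counting.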

SI [2]	pIC50 [3]	Compound	GI50 [1] [nM]
17	6.60	Cc1cc2c3c([n+](C)c4ccc(Cl)cc4c3c1)-c1cc(Cl)ccc1N2C	4170
40	6.48	Cc1cc2c3c([n+](C)c4ccc(F)cc4c3c1)-c1cc(F)ccc1N2C	13200
0.5	5.70	CCN1c2ccccc2-c2c3c1cc(C)cc3c1ccccc1[n+]2CC	1100
1.7	6.12	Cc1cc2c3c([n+](C)c4ccccc4c3c1)-c1ccccc1N2C	1290
1.8	6.60	Cc1ccc2c(c1)-c1c3c(cc(C)cc3c3cc(C)ccc3[n+]1C)N2C	410
		c1ccc2c(c1)Nc1cccc3cc4[n+](c-2c13)CCC4	90
	6.42	CN1c2ccccc2-c2c3c1cccc3c1ccccc1[n+]2C	
